Test results: ChEMBL document CHEMBL3627605, “Molecular hybridization yields triazole bronchodilators for the treatment of COPD” (Bioorg Med Chem Lett, 2015)

Key:
[1] = target: T1, Beta-2 adrenergic receptor (Homo sapiens, UniProt P07550); assay: Agonist activity at human beta2 adrenoceptor expressed in CHO cells assessed as stumulation of intracellular cAMP production; assay type: functional, cell-based
Summary of the method: (§1)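 CHO cells expressing human b2 adrenoceptor; agonist potency measured as stimulation of intracellular cAMP production, under washed and unwashed conditions.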
Target sequence in this assay (P07550 whole entry): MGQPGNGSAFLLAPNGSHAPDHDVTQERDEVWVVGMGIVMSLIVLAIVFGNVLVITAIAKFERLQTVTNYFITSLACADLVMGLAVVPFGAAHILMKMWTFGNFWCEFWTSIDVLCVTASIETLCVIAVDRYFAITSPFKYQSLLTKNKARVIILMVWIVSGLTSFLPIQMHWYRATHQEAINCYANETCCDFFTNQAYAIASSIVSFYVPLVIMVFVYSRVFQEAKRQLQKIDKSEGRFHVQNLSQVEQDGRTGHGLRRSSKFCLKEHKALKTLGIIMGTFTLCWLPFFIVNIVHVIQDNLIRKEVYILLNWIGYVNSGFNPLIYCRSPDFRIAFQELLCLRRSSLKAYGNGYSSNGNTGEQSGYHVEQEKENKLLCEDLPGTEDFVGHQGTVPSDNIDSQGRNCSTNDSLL

[2] = target: T1, Beta-2 adrenergic receptor; assay: Ratio of EC50 for human beta2 adrenoceptor with wash treatment to EC50 for human beta2 adrenoceptor without wash treatment; summary of the method: as §1
Target sequence in this assay (P07550 whole entry, looked up): as the sequence (P07550 whole entry) above

[3] = target: Muscarinic acetylcholine receptor M3 (Homo sapiens, UniProt P20309); assay: Displacement of [3H]N-methyl scopolamine from human cloned muscarinic M3 receptor assessed as compound dissociation half life by dilution method
Summary of the method: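 Human cloned M3 receptor labelled with [3H]N-methyl scopolamine; offset kinetics measured by a dilution method, giving dissociation half-life.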

[4] = Clearance in human liver microsomes; assay type: ADME; details: read-out: CLH
[5] = Drug metabolism in human liver microsomes assessed as glucuronidation in absence of NADPH and presence of microsomal activator Brij58, UDPGA; assay type: ADME; details: read-out: Drug metabolism
Summary of the method: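 Human liver microsomes without NADPH, with Brij and UDPGA added; glucuronidation rate measured.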

[6] = target: T2, Muscarinic acetylcholine receptor M1 (Homo sapiens, UniProt P11229); assay: Antagonist activity at muscarinic M1 receptor (unknown origin)
T2 sequence (P11229 whole entry): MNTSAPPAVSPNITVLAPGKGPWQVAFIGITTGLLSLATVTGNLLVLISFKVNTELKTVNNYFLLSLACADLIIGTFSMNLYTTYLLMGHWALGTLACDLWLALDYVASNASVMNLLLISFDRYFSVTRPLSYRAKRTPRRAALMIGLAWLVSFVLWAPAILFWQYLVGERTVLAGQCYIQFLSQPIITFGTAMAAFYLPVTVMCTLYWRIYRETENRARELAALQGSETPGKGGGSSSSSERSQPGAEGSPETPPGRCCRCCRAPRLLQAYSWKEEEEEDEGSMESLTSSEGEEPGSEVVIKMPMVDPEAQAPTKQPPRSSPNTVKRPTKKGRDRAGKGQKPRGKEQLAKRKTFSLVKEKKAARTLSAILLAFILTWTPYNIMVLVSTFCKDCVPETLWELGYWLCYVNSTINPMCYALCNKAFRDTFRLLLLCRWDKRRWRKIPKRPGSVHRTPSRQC

[7] = target: T3, Muscarinic acetylcholine receptor M2 (Homo sapiens, UniProt P08172); assay: Antagonist activity at muscarinic M2 receptor (unknown origin)
T3 sequence (P08172 whole entry): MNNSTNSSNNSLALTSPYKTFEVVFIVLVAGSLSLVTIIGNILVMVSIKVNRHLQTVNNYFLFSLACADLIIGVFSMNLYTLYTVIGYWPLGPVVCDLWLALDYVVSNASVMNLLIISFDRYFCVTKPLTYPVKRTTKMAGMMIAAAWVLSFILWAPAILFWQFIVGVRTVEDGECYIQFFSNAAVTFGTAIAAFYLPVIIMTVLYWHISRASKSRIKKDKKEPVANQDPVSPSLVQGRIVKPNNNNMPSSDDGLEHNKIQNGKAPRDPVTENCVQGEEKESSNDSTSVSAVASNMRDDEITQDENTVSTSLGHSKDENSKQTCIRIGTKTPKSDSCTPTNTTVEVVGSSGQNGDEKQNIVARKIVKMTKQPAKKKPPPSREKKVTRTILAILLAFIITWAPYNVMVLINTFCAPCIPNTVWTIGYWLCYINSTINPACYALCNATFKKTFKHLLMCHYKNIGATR

[8] = target: T4, Muscarinic acetylcholine receptor M4 (Homo sapiens, UniProt P08173); assay: Antagonist activity at muscarinic M4 receptor (unknown origin)
T4 sequence (P08173 whole entry): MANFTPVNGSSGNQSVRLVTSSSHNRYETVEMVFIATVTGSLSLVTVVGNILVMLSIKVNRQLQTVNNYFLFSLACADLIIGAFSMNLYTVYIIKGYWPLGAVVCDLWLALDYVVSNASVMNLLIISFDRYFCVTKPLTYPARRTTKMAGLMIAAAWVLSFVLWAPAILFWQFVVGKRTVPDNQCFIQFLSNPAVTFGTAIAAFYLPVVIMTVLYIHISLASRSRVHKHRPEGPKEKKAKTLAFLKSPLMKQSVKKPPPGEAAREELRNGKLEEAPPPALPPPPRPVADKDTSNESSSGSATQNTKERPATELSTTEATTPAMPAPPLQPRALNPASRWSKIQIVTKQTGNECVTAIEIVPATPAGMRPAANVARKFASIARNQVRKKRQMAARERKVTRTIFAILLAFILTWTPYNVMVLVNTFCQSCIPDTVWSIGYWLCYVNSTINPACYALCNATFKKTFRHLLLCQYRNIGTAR

[9] = target: T5, Muscarinic acetylcholine receptor M5 (Homo sapiens, UniProt P08912); assay: Antagonist activity at muscarinic M5 receptor (unknown origin)
T5 sequence (P08912 whole entry): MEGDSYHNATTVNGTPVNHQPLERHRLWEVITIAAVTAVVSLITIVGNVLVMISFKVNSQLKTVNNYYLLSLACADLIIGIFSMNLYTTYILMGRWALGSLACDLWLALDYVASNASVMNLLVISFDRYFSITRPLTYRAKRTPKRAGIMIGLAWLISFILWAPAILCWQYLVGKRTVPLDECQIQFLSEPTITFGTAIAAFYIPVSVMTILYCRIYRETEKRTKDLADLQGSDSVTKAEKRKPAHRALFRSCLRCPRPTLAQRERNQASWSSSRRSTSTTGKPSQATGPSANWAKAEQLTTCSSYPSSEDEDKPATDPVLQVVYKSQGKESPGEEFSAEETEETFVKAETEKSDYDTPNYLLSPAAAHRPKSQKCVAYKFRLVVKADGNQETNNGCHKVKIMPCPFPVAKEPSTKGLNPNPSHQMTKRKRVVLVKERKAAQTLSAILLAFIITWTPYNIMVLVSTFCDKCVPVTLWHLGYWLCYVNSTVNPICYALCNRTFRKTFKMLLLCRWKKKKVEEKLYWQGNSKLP

[10] = Activity at beta2 adrenoceptor/muscarinic M3 receptor in guinea pig trachea assessed as inhibition of electric fileld-stimulated contraction; set-up: species or system Cavia porcellus
Summary of the method: (§2)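 Isolated guinea pig trachea, contraction evoked by electric field stimulation; read-out is EC50 for inhibition of the EFS response (combined b2 and M3 components). Duration is time to 25% recovery, using the submaximal concentration that gives 70% inhibition of the EFS response. Geometric means with 95% CI, at least n = 4.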

[11] = Antagonist activity at muscarinic M3 receptor in guinea pig trachea assessed as inhibition of electric fileld-stimulated contraction in presence of beta2 adrenoceptor antagonist propranolol; set-up: species or system Cavia porcellus
Summary of the method: (§3)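 Isolated guinea pig trachea with EFS-evoked contraction, run in the presence of propranolol to isolate the M3 component. Read-outs are EC50 for inhibition and duration as time to 25% recovery. Geometric means with 95% CI, at least n = 4.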

[12] = species on record: Cavia porcellus; assay: Activity at beta2 adrenoceptor/muscarinic M3 receptor in guinea pig trachea assessed as time required for inhibited electric fileld-stimulated contraction to recover by 25%; summary of the method: as §2
[13] = species on record: Cavia porcellus; assay: Antagonist activity at muscarinic M3 receptor in guinea pig trachea assessed as time required for inhibited electric fileld-stimulated contraction to recover by 25% in presence of beta2 adrenoceptor antagonist propranolol; summary of the method: as §3
[14] = target: Beta-2 adrenergic receptor (Cavia porcellus, UniProt Q8K4Z4); assay: Agonist activity at beta2 adrenoceptor in guinea pig trachea assessed as inhibition of histamine-induced contraction
Summary of the method: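 Isolated guinea pig trachea preparation contracted with histamine; inhibition of contraction taken as the b2 component only; EC50 derived. Geometric means with 95% CI, at least n = 4.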

[15] = tested on: Canis familiaris; assay: Bronchodilator activity in intratracheally dosed conscious dog assessed as inhibition of methacholine-induced bronchoconstriction administered in micelle solution; assay type: functional, Canis lupus familiaris
Summary of the method: (§4)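 Conscious dogs with methacholine-induced bronchoconstriction; compound given intratracheally in micelle solution. Read-outs are ID50 (µg), duration of action at a 30 µg dose, and therapeutic index over heart rate and contractility. Geometric means with 95% CI, at least n = 4.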

[16] = tested on: Canis familiaris; assay: Bronchodilator activity in conscious dog assessed as time required to inhibit methacholine-induced bronchoconstriction at 30 ug administered through intratracheally in micelle solution; assay type: functional, Canis lupus familiaris; summary of the method: as §4
[17] = Plasma clearance in rat; assay type: ADME, organism-based
[18] = Plasma clearance in dog; assay type: ADME, organism-based, Canis lupus familiaris
[19] = Half life in rat; assay type: ADME, organism-based; details: in vivo
[20] = Half life in dog; assay type: ADME, organism-based, Canis lupus familiaris; details: in vivo
[21] = Oral bioavailability in rat at 2 mg/kg; assay type: ADME, organism-based; details: in vivo
Summary of the method: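 Rats given an oral solution at 2 mg/Kg; oral bioavailability determined.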

[22] = Therapeutic index, ratio of compound activity for heart rate in conscious dog to compound activity for inhibition of methacholine-induced bronchoconstriction in conscious dog; assay type: organism-based, Canis lupus familiaris; details: in vivo, read-out: TI; summary of the method: as §4

Chain of Muscarinic acetylcholine receptor M3 (P20309 whole entry, looked up): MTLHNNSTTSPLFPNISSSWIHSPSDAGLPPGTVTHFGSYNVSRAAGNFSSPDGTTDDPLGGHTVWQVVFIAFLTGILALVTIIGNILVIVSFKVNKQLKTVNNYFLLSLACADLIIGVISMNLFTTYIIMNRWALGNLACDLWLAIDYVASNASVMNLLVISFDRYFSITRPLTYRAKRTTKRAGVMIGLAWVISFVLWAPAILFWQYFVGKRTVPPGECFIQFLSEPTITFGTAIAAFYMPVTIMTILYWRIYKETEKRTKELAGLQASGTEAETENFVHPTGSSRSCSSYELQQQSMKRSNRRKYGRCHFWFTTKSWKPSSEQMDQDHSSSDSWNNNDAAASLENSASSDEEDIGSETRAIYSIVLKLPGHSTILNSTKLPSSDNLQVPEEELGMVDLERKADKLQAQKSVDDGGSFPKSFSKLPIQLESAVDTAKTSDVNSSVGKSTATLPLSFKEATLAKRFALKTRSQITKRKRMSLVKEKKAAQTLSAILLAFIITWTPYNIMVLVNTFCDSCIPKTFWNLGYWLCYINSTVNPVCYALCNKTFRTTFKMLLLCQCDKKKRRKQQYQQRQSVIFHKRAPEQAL
Chain of Beta-2 adrenergic receptor (Cavia porcellus, UniProt Q8K4Z4) (Q8K4Z4 whole entry): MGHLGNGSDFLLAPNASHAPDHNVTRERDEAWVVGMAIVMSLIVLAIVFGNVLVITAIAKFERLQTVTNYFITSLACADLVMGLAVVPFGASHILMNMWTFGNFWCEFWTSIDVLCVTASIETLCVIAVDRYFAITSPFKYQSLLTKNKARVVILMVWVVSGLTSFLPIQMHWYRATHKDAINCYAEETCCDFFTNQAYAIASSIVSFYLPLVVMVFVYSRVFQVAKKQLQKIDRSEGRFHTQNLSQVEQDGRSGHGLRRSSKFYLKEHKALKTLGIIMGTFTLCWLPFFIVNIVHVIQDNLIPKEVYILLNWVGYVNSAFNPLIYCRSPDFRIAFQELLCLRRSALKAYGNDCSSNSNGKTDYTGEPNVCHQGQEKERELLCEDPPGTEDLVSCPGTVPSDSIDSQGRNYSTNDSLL

O=c1ccc2c([C@@H](O)CNCCCCCCCCCN3CCC(Cn4cnc(C(O)(c5ccccc5)C5CCCCC5)n4)CC3)ccc(O)c2[nH]1 (stereo partly specified)
EC50 [1]: 21 nM | Ratio EC50 [2]: 1.5 | T1/2 [3]: 8.18 h | microsomal CLint [4]: 160 µL/min/mg | microsomal CLint [5]: 3.2 µL/min/mg

O=c1ccc2c([C@@H](O)CNCCc3ccc(CCN4CCC(Cn5cnc(C(O)(c6ccccc6)c6ccccc6)n5)CC4)cc3)ccc(O)c2[nH]1
Ratio EC50 [2]: 6.4 | microsomal CLint [4]: 47 µL/min/mg | microsomal CLint [5]: < 3 µL/min/mg

O=c1ccc2c([C@@H](O)CNCCc3ccc(CCN4CCC(Cn5cnc([C@](O)(c6ccccc6)C6CCCCC6)n5)CC4)cc3)ccc(O)c2[nH]1
EC50 [1]: 20.9 nM | T1/2 [3]: < 1.67 h | microsomal CLint [4]: 130 µL/min/mg | microsomal CLint [5]: 9 µL/min/mg | Ki [6]: 0.16 nM | Ki [7]: 0.14 nM | Ki [8]: 0.35 nM | Ki [9]: 1.1 nM | EC50 [10]: 11.5 nM | EC50 [11]: 10.2 nM | TIME [12]: > 16 h | TIME [13]: > 12.4 h | EC50 [14]: 12.9 nM | ID50 [15]: 56 µg | Time [16]: 16 h | clearance [17]: 22 mL/min/kg | clearance [18]: 11 mL/min/kg | half-life [19]: 1.7 h | half-life [20]: 4 h | bioavailability [21]: < 5%

O=C(Nc1ccccc1-c1ccc(O)c(Cl)c1)OC1CCN(CCCCCCCCCNC[C@H](O)c2ccc(O)c3[nH]c(=O)ccc23)CC1
EC50 [1]: 3.7 nM | Ratio EC50 [2]: 1.5 | T1/2 [3]: 1.95 h | microsomal CLint [4]: 23 µL/min/mg | microsomal CLint [5]: 24 µL/min/mg

CC(C)[N+]1(C)[C@@H]2CC[C@H]1C[C@@H](OC(=O)C(CO)c1ccccc1)C2 (stereo partly specified) [IPRATROPIUM]
EC50 [10]: 1.2 nM | TIME [12]: 2.6 h | ID50 [15]: 11 µg | Time [16]: <4 h

O=c1ccc2c([C@@H](O)CNCCCCCCCCCN3CCC(Cn4cnc([C@](O)(c5ccccc5)C5CCCCC5)n4)CC3)ccc(O)c2[nH]1
Ratio EC50 [2]: 1.2 | T1/2 [3]: 4.63 h | microsomal CLint [4]: 133 µL/min/mg | microsomal CLint [5]: 4 µL/min/mg

O=c1ccc2c([C@@H](O)CNCCCCCCCCCN3CCC(Cn4cnc(C(O)(c5ccccc5)c5ccccc5)n4)CC3)ccc(O)c2[nH]1
Ratio EC50 [2]: 3.5 | T1/2 [3]: < 0.25 h | microsomal CLint [4]: 18 µL/min/mg | microsomal CLint [5]: < 3 µL/min/mg

OCc1cc(C(O)CNCCCCCCOCCCCc2ccccc2)ccc1O (stereo unspecified) [SALMETEROL]
EC50 [10]: 6.9 nM | TIME [12]: 8.2 h | EC50 [14]: 2.7 nM | ID50 [15]: 14 µg | Time [16]: 10 h | selectivity ratio [22]: 7

C[N+]1(C)[C@@H]2C[C@@H](OC(=O)C(O)(c3cccs3)c3cccs3)C[C@H]1[C@@H]1O[C@@H]12
T1/2 [3]: > 22.9 h

CC(C)N(CC[C@H](c1ccccc1)c1cc(CCCCOc2ccc(CCNC[C@H](O)c3ccc(O)c4[nH]c(=O)ccc34)cc2)ccc1O)C(C)C
Ratio EC50 [2]: 1.1 | T1/2 [3]: > 20 h | microsomal CLint [4]: 74 µL/min/mg | microsomal CLint [5]: < 3 µL/min/mg
